# From ChEMBL document CHEMBL1135791, “Lysergamides of isomeric 2,4-dimethylazetidines map the binding orientation of the diethylamide moiety in the potent hallucinogenic agent N,N-diethyllysergamide (LSD)” (J Med Chem, 2002)
# pKi: −log10 of the molar value. Values joined by “and” are separate entries in the source; they are usually repeats but may differ in a detail not shown here. Equal values may be shown once.
# Legend:
# [1] = target: T1, 5-hydroxytryptamine receptor 1A (Homo sapiens, UniProt P08908); experiment: Binding affinity towards 5-hydroxytryptamine 1A receptor using [3H]8-OH-DPAT as radioligand
# T1 sequence (P08908 whole entry): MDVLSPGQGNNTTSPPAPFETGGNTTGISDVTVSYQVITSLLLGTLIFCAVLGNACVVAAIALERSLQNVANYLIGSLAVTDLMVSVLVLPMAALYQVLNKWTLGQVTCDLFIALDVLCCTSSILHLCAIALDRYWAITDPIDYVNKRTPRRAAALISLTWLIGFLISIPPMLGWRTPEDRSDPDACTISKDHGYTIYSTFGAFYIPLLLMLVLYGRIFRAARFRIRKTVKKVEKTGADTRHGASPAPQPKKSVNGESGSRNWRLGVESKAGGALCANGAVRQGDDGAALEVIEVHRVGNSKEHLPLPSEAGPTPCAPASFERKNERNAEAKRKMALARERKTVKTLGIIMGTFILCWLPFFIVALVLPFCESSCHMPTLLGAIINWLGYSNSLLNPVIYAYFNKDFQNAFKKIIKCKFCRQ
# [2] = target: 5-hydroxytryptamine receptor 1E (Homo sapiens, UniProt P28566); experiment: Binding affinity towards 5-hydroxytryptamine 1E receptor
# 5-hydroxytryptamine receptor 1E, sequence (P28566 whole entry): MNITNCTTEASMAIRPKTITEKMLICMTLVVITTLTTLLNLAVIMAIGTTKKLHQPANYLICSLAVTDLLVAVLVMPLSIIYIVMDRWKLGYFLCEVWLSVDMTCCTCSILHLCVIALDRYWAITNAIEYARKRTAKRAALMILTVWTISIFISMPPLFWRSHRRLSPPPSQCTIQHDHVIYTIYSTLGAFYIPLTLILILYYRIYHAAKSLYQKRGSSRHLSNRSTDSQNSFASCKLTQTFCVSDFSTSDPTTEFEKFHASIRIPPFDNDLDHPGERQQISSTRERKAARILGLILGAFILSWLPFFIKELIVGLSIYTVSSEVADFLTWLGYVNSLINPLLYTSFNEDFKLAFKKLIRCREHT
# Summary of the method: (§1)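 Screening-panel competition binding. […] Each Ki was replicated 2–3 times and is reported as mean ± SEM from nonlinear fitting. Receptor source and radioligand are not given beyond an online protocol.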
# [3] = target: T2, 5-hydroxytryptamine receptor 1D (Homo sapiens, UniProt P28221); experiment: Binding affinities towards 5-hydroxytryptamine 1D receptor alpha; summary of the method: as §1
# T2 sequence (P28221 whole entry): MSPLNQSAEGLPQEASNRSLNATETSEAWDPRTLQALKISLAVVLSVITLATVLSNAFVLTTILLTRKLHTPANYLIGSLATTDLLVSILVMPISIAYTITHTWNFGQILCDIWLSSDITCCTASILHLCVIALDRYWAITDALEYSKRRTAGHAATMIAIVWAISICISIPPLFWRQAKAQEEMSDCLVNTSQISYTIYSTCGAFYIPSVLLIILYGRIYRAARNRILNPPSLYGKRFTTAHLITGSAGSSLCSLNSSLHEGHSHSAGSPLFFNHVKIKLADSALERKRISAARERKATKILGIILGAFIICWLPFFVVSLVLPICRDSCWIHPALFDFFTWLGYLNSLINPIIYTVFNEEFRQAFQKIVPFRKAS
# [4] = target: T3, 5-hydroxytryptamine receptor 2B (Homo sapiens, UniProt P41595); experiment: Binding affinities towards 5-hydroxytryptamine 2B receptor; summary of the method: as §1
# T3 sequence (P41595 whole entry): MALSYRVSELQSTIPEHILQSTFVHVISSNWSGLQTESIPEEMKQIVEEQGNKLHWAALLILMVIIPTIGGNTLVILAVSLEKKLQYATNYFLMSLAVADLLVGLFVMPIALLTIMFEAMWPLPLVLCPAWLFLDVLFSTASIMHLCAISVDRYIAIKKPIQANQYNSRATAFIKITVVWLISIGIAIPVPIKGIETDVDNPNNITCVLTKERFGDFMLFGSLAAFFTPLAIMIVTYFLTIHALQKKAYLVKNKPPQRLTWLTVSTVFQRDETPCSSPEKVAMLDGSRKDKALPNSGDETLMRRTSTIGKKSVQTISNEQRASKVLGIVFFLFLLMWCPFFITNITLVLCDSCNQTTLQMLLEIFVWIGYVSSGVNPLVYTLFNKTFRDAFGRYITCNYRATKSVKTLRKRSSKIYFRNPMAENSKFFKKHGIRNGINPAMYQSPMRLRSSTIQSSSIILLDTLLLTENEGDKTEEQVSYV
# [5] = target: T4, 5-hydroxytryptamine receptor 5A (Homo sapiens, UniProt P47898); experiment: Binding affinities towards 5-hydroxytryptamine 5A receptor
# T4 sequence (P47898 whole entry): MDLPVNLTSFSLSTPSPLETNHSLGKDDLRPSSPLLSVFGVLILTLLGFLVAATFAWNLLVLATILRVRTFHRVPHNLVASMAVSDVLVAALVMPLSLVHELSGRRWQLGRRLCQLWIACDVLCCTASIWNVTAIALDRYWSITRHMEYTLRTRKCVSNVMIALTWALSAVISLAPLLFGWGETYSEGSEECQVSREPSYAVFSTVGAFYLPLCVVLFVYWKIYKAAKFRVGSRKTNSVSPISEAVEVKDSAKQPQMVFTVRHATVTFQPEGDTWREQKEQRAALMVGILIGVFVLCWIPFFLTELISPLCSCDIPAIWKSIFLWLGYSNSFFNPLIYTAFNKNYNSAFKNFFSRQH
# [6] = target: T5, 5-hydroxytryptamine receptor 6 (Homo sapiens, UniProt P50406); experiment: Binding affinities towards 5-hydroxytryptamine 6 receptor
# T5 sequence (P50406 whole entry): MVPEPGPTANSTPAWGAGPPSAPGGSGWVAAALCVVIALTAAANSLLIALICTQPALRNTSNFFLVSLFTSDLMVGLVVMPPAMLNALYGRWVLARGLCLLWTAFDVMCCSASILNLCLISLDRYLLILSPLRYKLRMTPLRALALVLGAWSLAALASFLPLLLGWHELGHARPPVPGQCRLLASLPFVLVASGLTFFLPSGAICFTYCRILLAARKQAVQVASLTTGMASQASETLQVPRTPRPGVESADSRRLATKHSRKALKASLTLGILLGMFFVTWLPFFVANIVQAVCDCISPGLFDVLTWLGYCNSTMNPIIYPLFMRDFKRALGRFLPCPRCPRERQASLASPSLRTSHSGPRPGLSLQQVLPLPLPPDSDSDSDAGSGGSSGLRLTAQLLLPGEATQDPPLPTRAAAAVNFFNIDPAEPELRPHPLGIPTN
# Summary of the method: (§2)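 Screening-panel competition binding. Each Ki was replicated 2–3 times and is reported as mean ± SEM from nonlinear fitting. Receptor source and radioligand are not given beyond an online protocol.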
# D(1A) dopamine receptor [7] = target: T6, D(1A) dopamine receptor (Mus musculus, UniProt Q61616); experiment: Binding affinity towards Dopamine receptor D1; summary of the method: as §1
# T6 sequence (Q61616 whole entry): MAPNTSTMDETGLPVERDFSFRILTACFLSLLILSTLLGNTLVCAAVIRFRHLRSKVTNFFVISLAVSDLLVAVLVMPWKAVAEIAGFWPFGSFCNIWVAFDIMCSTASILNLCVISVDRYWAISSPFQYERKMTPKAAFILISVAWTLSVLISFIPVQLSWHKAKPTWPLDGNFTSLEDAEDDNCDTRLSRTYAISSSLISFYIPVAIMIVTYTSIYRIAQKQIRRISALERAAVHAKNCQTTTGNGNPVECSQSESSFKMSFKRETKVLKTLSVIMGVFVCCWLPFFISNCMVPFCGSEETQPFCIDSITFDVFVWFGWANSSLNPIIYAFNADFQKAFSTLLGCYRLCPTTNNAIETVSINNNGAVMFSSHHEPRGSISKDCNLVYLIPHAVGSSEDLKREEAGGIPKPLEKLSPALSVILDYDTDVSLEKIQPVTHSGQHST
# D(2) dopamine receptor [8] = target: T7, D(2) dopamine receptor (Homo sapiens, UniProt P14416); experiment: Binding affinity towards Dopamine receptor D2
# T7 sequence (P14416 whole entry): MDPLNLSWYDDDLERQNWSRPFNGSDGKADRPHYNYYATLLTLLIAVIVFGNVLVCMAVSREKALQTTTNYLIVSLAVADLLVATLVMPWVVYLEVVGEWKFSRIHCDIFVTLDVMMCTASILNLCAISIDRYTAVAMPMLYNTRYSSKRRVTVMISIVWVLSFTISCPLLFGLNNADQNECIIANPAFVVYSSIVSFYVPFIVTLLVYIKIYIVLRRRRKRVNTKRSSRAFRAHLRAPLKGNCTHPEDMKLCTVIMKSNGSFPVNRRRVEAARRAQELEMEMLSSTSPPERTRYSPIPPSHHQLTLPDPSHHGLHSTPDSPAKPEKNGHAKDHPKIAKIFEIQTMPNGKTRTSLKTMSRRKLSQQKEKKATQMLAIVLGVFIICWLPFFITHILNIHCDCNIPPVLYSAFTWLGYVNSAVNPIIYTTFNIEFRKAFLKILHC
# Histamine H1 receptor [9] = target: T8, Histamine H1 receptor (Homo sapiens, UniProt P35367); experiment: Binding affinity towards Histamine H1 receptor; summary of the method: as §2
# T8 sequence (P35367 whole entry): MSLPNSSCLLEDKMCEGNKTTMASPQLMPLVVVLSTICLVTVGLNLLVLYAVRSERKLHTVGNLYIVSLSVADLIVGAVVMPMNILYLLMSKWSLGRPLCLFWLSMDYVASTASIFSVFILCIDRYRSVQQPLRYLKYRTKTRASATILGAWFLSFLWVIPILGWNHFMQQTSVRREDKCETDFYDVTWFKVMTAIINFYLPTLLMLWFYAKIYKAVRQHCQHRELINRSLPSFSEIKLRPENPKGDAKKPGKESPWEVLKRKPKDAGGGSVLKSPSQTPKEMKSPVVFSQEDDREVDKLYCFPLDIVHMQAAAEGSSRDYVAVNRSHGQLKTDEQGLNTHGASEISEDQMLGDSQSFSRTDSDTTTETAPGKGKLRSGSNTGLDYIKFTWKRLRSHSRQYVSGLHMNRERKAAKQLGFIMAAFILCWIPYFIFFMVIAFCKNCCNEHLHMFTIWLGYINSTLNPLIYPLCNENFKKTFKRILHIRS
# Rattus norvegicus [10] = experiment: Compound was evaluated for the percentage of rats disrupted following a dose of 0.02 mg/kg and 0.049 uM/kg; type: functional
# Summary of the method: (§3)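 LSD-trained rats (0.08 mg/kg ip vs saline, two-lever, FR50) were given the test drug ip 30 min before extinction sessions, with ≥8 rats per dose. A session was scored as disrupted if 50 presses on one lever were not completed within 5 min. The value is the percentage of rats disrupted at each dose.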
# Rattus norvegicus [11] = experiment: Compound was evaluated for the percentage of rats selecting the drug lever (SDL) following a dose of 0.02 mg/kg and 0.049 uM/kg; type: functional
# Rattus norvegicus [12] = experiment: Compound was evaluated for the percentage of rats selecting the drug lever (SDL) following a dose of 0.04 mg/kg and 0.097 uM/kg; type: functional
# Rattus norvegicus [13] = experiment: Compound was evaluated for effective dose measured in mg/kg following a dose of 0.04 mg/kg and 0.097 uM/kg (95%CI); range 0.027-0.11; type: functional
# Rattus norvegicus [14] = experiment: Compound was evaluated for the percentage of rats selecting the drug lever (SDL) following a dose of 0.08 mg/kg and 0.194 uM/kg; type: functional
# Rattus norvegicus [15] = experiment: Compound was evaluated for the percentage of rats selecting the drug lever (SDL) following a dose of 0.16 mg/kg and 0.388 uM/kg; type: functional
# Summary of the method: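 Test drug was given ip 30 min before sessions run under extinction, with ≥8 rats per dose. The first lever reaching 50 presses scored as selected. No completion within 5 min counted as disruption.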
# Rattus norvegicus [16] = experiment: Compound was evaluated for effective dose measured in mg/kg following a dose of 0.04 mg/kg and 0.097 uM/kg (95%CI); type: functional
# Rattus norvegicus [17] = experiment: Compound was evaluated for effective dose measured in nmol/kg following a dose of 0.04 mg/kg and 0.097 uM/kg (95%CI); type: functional
# [18] = target: T2, 5-hydroxytryptamine receptor 1D; experiment: Binding affinity towards 5-hydroxytryptamine 1D receptor alpha using [3H]8-OH-DPAT as radioligand
# D(1A) dopamine receptor [19] = target: T6, D(1A) dopamine receptor; experiment: Binding affinities towards Dopamine receptor D1; summary of the method: as §1
# D(4) dopamine receptor = target: T9, D(4) dopamine receptor (Homo sapiens, UniProt P21917); experiment: Binding affinity towards Dopamine receptor D4; summary of the method: as §2
# T9 sequence (P21917 whole entry): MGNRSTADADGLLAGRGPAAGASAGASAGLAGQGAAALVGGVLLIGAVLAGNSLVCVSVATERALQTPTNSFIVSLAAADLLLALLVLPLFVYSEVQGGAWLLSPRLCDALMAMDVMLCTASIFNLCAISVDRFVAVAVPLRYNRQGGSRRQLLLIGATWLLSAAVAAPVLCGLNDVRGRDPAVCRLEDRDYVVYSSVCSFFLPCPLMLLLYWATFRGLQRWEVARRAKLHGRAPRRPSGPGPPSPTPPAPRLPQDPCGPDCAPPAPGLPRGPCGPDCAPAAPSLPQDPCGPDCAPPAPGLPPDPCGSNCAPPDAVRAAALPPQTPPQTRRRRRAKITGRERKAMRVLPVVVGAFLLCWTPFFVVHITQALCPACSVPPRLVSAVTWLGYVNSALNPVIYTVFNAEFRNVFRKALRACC
# D(3) dopamine receptor = D(3) dopamine receptor (Homo sapiens, UniProt P35462); experiment: Binding affinity towards Dopamine receptor D3
# D(3) dopamine receptor, sequence (P35462 whole entry): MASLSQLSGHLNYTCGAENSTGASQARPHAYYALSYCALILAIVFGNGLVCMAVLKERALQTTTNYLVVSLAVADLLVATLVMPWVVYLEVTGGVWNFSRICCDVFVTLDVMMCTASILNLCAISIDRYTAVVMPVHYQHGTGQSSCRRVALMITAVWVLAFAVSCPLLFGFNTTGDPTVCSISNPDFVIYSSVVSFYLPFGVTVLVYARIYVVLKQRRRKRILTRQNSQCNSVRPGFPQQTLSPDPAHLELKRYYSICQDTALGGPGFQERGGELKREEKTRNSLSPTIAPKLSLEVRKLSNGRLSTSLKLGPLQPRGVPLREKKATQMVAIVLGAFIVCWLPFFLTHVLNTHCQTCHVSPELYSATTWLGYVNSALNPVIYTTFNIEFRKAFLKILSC
# D(1B) dopamine receptor = D(1B) dopamine receptor (Homo sapiens, UniProt P21918); experiment: Binding affinity towards Dopamine receptor D5; summary of the method: as §2
# D(1B) dopamine receptor, sequence (P21918 whole entry): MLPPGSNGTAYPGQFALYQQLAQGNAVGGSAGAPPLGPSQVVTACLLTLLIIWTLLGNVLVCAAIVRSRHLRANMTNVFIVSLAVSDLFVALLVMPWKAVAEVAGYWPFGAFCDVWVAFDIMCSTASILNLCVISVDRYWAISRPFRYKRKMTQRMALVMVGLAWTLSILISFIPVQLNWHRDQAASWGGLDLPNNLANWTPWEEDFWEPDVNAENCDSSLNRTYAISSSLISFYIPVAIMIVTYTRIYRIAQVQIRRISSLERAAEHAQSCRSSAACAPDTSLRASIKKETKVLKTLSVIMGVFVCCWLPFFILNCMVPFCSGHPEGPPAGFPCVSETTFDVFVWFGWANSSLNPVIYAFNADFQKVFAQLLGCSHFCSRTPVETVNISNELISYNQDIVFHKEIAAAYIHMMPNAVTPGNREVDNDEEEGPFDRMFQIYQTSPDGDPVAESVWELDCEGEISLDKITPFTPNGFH
# Rattus norvegicus [20] = experiment: Percentage of rats disrupted after 0.01 mg/kg, 0.023 uM/kg dose; type: functional; summary of the method: as §3
# Rattus norvegicus [21] = experiment: Percentage of rats disrupted after 0.02 mg/kg, 0.046 uM/kg dose; type: functional; summary of the method: as §3
# Rattus norvegicus [22] = experiment: Percentage of rats disrupted after 0.04 mg/kg, 0.093 uM/kg dose; type: functional; summary of the method: as §3
# Rattus norvegicus [23] = experiment: Percentage of rats disrupted after 0.08 mg/kg, 0.186 uM/kg dose (95%CI); type: functional; summary of the method: as §3
# Rattus norvegicus [24] = experiment: Effective dose in rats as nmol/kg after 0.04 mg/kg, 0.093 uM/kg dose (95%CI); type: functional
# Rattus norvegicus [25] = experiment: Percentage of rats selecting drug lever (SDL) after 0.08 mg/kg, 0.186 uM/kg dose; type: functional
# Rattus norvegicus [26] = experiment: Percentage of rats selecting drug lever (SDL) after 0.04 mg/kg, 0.093 uM/kg dose; type: functional
# Rattus norvegicus [27] = experiment: Percentage of rats selecting the drug lever (SDL) after 0.01 mg/kg, 0.023 uM/kg dose; type: functional
# Rattus norvegicus [28] = experiment: Percentage of rats selecting the drug lever (SDL) after 0.02 mg/kg, 0.046 uM/kg dose; type: functional
# Rattus norvegicus [29] = experiment: Effective dose as nmol/kg after 0.02 mg/kg, 0.046 uM/kg dose (95%CI); type: functional
# [30] = target: T1, 5-hydroxytryptamine receptor 1A; experiment: Binding affinity against 5-hydroxytryptamine 1A receptor using [3H]8-OH-DPAT as radioligand
# Summary of the method: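 Competition binding at human 5-HT1A stably expressed in CHO cells (maintained in MEM, 10% dialyzed FBS, hygromycin B; serum-free 5 h before harvest, pellets stored –80 °C). 0.80 nM [3H]8-OH-DPAT, buffer 50 mM Tris/0.5 mM EDTA/10 mM MgCl2 pH 7.4, 60 min at 25 °C, filtration.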
# [31] = target: T2, 5-hydroxytryptamine receptor 1D; experiment: Binding affinities against 5-hydroxytryptamine 1D receptor alpha; summary of the method: as §1
# [32] = target: T3, 5-hydroxytryptamine receptor 2B; experiment: Binding affinities against 5-hydroxytryptamine 2B receptor; summary of the method: as §1
# [33] = target: T5, 5-hydroxytryptamine receptor 6; experiment: Binding affinities against 5-hydroxytryptamine 6 receptor; summary of the method: as §1
# D(1A) dopamine receptor [34] = target: T6, D(1A) dopamine receptor; experiment: Binding affinity against Dopamine receptor D1; summary of the method: as §1
# D(2) dopamine receptor [35] = target: T7, D(2) dopamine receptor; experiment: Binding affinity against Dopamine receptor D2; summary of the method: as §1
# Histamine H1 receptor [36] = target: T8, Histamine H1 receptor; experiment: Binding affinity against Histamine H1 receptor; summary of the method: as §1
# Rattus norvegicus [37] = experiment: Compound was evaluated for effective dose measured in mg/kg following a dose of 0.08 mg/kg and 0.194 uM/kg (95%CI); range 0.030-0.075; type: functional
# [38] = target: 5-hydroxytryptamine receptor 7 (Homo sapiens, UniProt P34969); experiment: Binding affinities against 5-hydroxytryptamine 7 receptor
# 5-hydroxytryptamine receptor 7, sequence (P34969 whole entry): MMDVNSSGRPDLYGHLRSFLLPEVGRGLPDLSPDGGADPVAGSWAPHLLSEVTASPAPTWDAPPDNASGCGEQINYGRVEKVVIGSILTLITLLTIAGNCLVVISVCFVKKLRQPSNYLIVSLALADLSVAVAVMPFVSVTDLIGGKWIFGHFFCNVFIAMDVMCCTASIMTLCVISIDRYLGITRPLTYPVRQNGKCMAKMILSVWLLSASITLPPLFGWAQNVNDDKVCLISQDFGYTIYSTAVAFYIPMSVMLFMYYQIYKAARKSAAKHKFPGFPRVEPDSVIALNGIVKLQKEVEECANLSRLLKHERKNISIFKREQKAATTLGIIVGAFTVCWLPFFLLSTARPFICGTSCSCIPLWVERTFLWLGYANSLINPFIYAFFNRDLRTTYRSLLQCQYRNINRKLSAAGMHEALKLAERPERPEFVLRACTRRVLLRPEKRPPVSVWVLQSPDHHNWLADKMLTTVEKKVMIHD
# [39] = target: T4, 5-hydroxytryptamine receptor 5A; experiment: Binding affinities against 5-hydroxytryptamine 5A receptor; summary of the method: as §1
# Rattus norvegicus [40] = experiment: Compound was evaluated for the percentage of rats disrupted following a dose of 0.01 mg/kg and 0.025 uM/kg; type: functional; summary of the method: as §3
# Rattus norvegicus [41] = experiment: Compound was evaluated for the percentage of rats selecting the drug lever (SDL) following a dose of 0.01 mg/kg and 0.025 uM/kg; type: functional
# Rattus norvegicus [42] = experiment: Compound was evaluated for effective dose measured in mg/kg following a dose of 0.04 mg/kg and 0.097 uM/kg (95%CI); range 0.007-0.016; type: functional
# Rattus norvegicus [43] = experiment: Compound was evaluated for effective dose measured in mg/kg following a dose of 0.02 mg/kg and 0.049 uM/kg (95%CI); type: functional
compound,measurement,setting,value
C[C@@H]1C[C@@H](C)N1C(=O)[C@@H]1C=C2c3cccc4[nH]cc(c34)CC2N(C)C1 (some centres not stated),pKi,[1],8.17
same,pKi,[2],6.85
same,pKi,[3],8.70
same,pKi,[4],6.51
same,pKi,[5],7.89
same,pKi,[6],7.21
same,pKi,D(1A) dopamine receptor [7],6.47
same,pKi,D(2) dopamine receptor [8],6.48
same,pKi,Histamine H1 receptor [9],5.85
same,D,Rattus norvegicus [10],0%
same,D,Rattus norvegicus [11],0%
same,D,Rattus norvegicus [12],10%
same,SDL,Rattus norvegicus [13],80%
same,ED50,Rattus norvegicus [14],0.027 mg/kg
same,SDL,Rattus norvegicus [14]; 0.08 mg/kg,25% and 56%
same,SDL,Rattus norvegicus [15],40%
same,D,Rattus norvegicus [16],17%
same,ED50,Rattus norvegicus [16],0.055 mg/kg
same,ED50,Rattus norvegicus [17],0.066 µmol/kg
CCN(CC)C(=O)[C@@H]1C=C2c3cccc4[nH]cc(c34)C[C@H]2N(C)C1 [LYSERGIDE],pKi,[2],7.03
same,pKi,[18],8.41
same,pKi,D(1A) dopamine receptor [19],6.74
same,pKi,D(2) dopamine receptor [8],6.92
same,pKi,D(4) dopamine receptor,7.25
same,pKi,D(3) dopamine receptor,7.57
same,pKi,D(1B) dopamine receptor,6.47
same,D,Rattus norvegicus [20],0%
same,D,Rattus norvegicus [21],0%
same,D,Rattus norvegicus [22],0%
same,D,Rattus norvegicus [23],0%
same,ED50,Rattus norvegicus [24],0.032 µmol/kg
same,SDL,Rattus norvegicus [25],100%
same,SDL,Rattus norvegicus [26],75%
same,SDL,Rattus norvegicus [27],17%
same,SDL,Rattus norvegicus [28],58%
same,ED50,Rattus norvegicus [29],0.045 µmol/kg
C[C@@H]1C[C@H](C)N1C(=O)[C@@H]1C=C2c3cccc4[nH]cc(c34)CC2N(C)C1 (some centres not stated),pKi,[30],8.96
same,pKi,[2],6.70
same,pKi,[31],8.43
same,pKi,[32],7.36
same,pKi,[33],7.89
same,pKi,D(1A) dopamine receptor [34],6.64
same,pKi,D(2) dopamine receptor [35],7.22
same,pKi,Histamine H1 receptor [36],6.30
same,D,Rattus norvegicus [10],12%
same,D,Rattus norvegicus [11],0%
same,D,Rattus norvegicus [12],0%
same,SDL,Rattus norvegicus [12],33%
same,ED50,Rattus norvegicus [15],0.03 mg/kg
same,D,Rattus norvegicus [16],20%
same,SDL,Rattus norvegicus [16],70%
same,ED50,Rattus norvegicus [37],0.047 mg/kg
same,pKi,[38],7.92
same,pKi,[39],7.80
C[C@H]1C[C@H](C)N1C(=O)[C@@H]1C=C2c3cccc4[nH]cc(c34)CC2N(C)C1 (some centres not stated),pKi,[1],9.35
same,pKi,[2],6.55
same,pKi,[3],8.62
same,pKi,[4],7.57
same,pKi,[5],7.57
same,pKi,[6],7.82
same,pKi,D(1A) dopamine receptor [7],6.54
same,pKi,D(2) dopamine receptor [8],6.96
same,pKi,Histamine H1 receptor [9],5.60
same,D,Rattus norvegicus [40],6%
same,ED50,Rattus norvegicus [10],0.025 µmol/kg
same,D,Rattus norvegicus [41],7%
same,D,Rattus norvegicus [11],0%
same,SDL,Rattus norvegicus [12],67% and 90%
same,SDL,Rattus norvegicus [42],100%
same,SDL,Rattus norvegicus [14],50%
same,D,Rattus norvegicus [43],0%
same,ED50,Rattus norvegicus [43],0.01 mg/kg
